Source: ChEMBL document CHEMBL4229446, “Development of Novel Monoamine Oxidase-B (MAO-B) Inhibitors with Reduced Blood-Brain Barrier Permeability for the Potential Management of Noncentral Nervous System (CNS) Diseases” (J Med Chem, 2018)

Columns and labels:
[1] = biological target: T1, Amine oxidase [flavin-containing] A (Homo sapiens, UniProt P21397); experiment: Inhibition of human recombinant MAO-A expressed in baculovirus infected BTI-TN-5B1-4 insect cells using tyramine as substrate preincubated for 1 hr followed by substrate addition and measured after 30 mins by resazurin dye-based fluorescence assay
T1 sequence (P21397 whole entry): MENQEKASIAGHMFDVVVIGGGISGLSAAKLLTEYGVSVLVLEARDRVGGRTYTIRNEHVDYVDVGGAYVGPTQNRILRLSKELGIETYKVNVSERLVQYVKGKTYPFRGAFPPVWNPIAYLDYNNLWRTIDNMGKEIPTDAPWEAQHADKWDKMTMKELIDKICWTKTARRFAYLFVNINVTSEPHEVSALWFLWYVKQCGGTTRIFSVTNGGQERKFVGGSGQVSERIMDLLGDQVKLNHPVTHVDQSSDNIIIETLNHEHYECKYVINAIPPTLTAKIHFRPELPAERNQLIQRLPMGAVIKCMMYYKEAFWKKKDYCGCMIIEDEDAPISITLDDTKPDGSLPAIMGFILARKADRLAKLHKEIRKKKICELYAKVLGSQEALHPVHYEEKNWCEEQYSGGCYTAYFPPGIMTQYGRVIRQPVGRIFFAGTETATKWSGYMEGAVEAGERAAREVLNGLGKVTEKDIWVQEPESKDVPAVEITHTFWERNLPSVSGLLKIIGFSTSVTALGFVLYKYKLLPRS

[2] = biological target: T2, Amine oxidase [flavin-containing] B (Homo sapiens, UniProt P27338); experiment: Inhibition of human recombinant MAO-B expressed in baculovirus infected BTI-TN-5B1-4 insect cells using benzylamine as substrate preincubated for 1 hr followed by substrate addition and measured after 30 mins by resazurin dye-based fluorescence assay; format: cell-based
T2 sequence (P27338 whole entry): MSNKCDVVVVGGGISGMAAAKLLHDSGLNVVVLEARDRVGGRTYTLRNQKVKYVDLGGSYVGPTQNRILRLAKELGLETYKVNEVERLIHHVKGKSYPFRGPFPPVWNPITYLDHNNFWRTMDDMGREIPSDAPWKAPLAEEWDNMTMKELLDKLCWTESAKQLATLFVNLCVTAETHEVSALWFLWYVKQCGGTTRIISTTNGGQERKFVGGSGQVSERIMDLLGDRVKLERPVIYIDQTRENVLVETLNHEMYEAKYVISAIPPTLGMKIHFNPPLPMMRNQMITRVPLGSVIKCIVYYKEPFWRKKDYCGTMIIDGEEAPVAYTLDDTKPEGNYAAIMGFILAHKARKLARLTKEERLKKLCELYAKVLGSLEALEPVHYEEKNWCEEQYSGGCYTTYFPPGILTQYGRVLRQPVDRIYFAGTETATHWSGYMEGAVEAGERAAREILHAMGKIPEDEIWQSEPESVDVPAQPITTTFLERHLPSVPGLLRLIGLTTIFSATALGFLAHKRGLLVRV

[3] = Metabolic stability in cryopreserved mouse hepatocytes assessed as parent compound remaining at 1 uM after 60 mins by UPLC-MS/MS analysis; format: ADME, cell-based, Hepatocyte; details: read-out: Stability
Mus musculus [4] = experiment: Acute toxicity in C57BL/6 mouse assessed as abnormal clinical signs at […], sc administered as single dose measured after 24 hrs post-injection; format: organism-based; details: in vivo
[5] = Metabolic stability in human plasma assessed as parent compound remaining at 5 uM after 4 hrs by UPLC-MS/MS analysis; format: ADME, cell-free; details: read-out: Stability
Method in brief: (§1)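 Compound at 5 μM was incubated in mouse or human plasma at 37 °C with shaking. Sampled at 0, 5, 15, 30, 60, 120 and 240 min and stopped with ice-cold acetonitrile/0.1% formic acid containing internal standard. Supernatants analysed by UPLC-MS/MS for parent remaining. Run in triplicate.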

[6] = Metabolic stability in mouse plasma assessed as parent compound remaining at 5 uM after 4 hrs by UPLC-MS/MS analysis; format: ADME, cell-free; details: read-out: Stability; method in brief: as §1
[7] = Tmax in C57BL/6 mouse plasma at 20 mg/kg, iv administered as single dose measured 24 hrs by UPLC-MS/MS analysis; format: ADME, organism-based
Method in brief: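 Plasma cleaned by protein precipitation with phospholipid removal, then UPLC-MS/MS in MRM mode. Tmax obtained by noncompartmental analysis.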

Mus musculus [8] = experiment: Acute toxicity in C57BL/6 mouse assessed as abnormal clinical signs at […], iv administered as single dose measured after 24 hrs post-injection; format: organism-based; details: in vivo
[9] = Metabolic stability in mouse liver microsomes assessed as parent compound remaining at 1 uM after 60 mins in presence of NADPH by UPLC-MS/MS analysis; format: ADME, microsome; details: read-out: Stability
Method in brief: (§2)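 Compound at 1 μM with 0.5 mg/mL mouse or human liver microsomes in 100 mM potassium phosphate pH 7.4, 3.3 mM MgCl2, 1 mM NADPH, at 37 °C. Started with NADPH; minus-NADPH control run. Stopped at 0, 5, 15, 30, 45 and 60 min with acetonitrile/formic acid plus internal standard. Parent remaining by UPLC-MS/MS, in triplicate.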

[10] = Cmax in C57BL/6 mouse plasma at 20 mg/kg, iv administered as single dose measured 24 hrs by UPLC-MS/MS analysis; format: ADME, organism-based; parameters: dose 20 mg/kg, route intravenous
Method in brief: (§3)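 21 animals dosed at 0 min, 3 sacrificed at each of 0, 5, 15, 30 min, 1, 4 and 24 h. Plasma was extracted by protein precipitation with phospholipid removal. Brain was weighed, bead-homogenised in 50 mM ammonium formate and extracted in acidified organic solvent. Quantified by UPLC-MS/MS (MRM). Brain ng/g taken as ng/mL. Parameters came from noncompartmental analysis. Kp = AUClast brain/plasma.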

[11] = AUClast in C57BL/6 mouse plasma at 20 mg/kg, iv administered as single dose measured 24 hrs by UPLC-MS/MS analysis; format: ADME, organism-based; parameters: dose 20 mg/kg, route intravenous, time 0 - last; method in brief: as §3
[12] = Metabolic stability in human liver microsomes assessed as parent compound remaining at 1 uM after 60 mins by UPLC-MS/MS analysis; format: ADME, microsome; details: liver microsomes, read-out: Stability; method in brief: as §2
P-gp (MDR1) = experiment: Efflux ratio of apparent permeability in MDCK2-MDR1 cells at 10 uM after 1 hr in absence of P-gp inhibitor verapamil by UPLC-MS/MS analysis; format: ADME, cell-based, Canis lupus familiaris; details: dog, MDCK-MDR1
Method in brief: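 MDCK-WT (MEM-α/10% FBS) or MDCK-MDR1 II (DMEM/10% FBS) cells were grown 3 days on 12-well transwells. Integrity was checked by TEER and 100 μM Lucifer yellow. Cells were washed in HBSS/10 mM HEPES. Compound at 10 μM was added apically or basally, in triplicate, ±100 μM verapamil. Receiver sampled at 1 h by UPLC-MS/MS. Efflux ratio = Papp B→A / Papp A→B.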

[13] = Ratio of AUClast in brain to plasma in C57BL/6 mouse at 20 mg/kg, iv administered as single dose measured 24 hrs by UPLC-MS/MS analysis; format: ADME, organism-based; method in brief: as §3
[14] = Efflux ratio of apparent permeability in MDCK-WT cells at 10 uM after 1 hr in absence of P-gp inhibitor verapamil by UPLC-MS/MS analysis; details: dog
[15] = Tmax in C57BL/6 mouse brain at 20 mg/kg, iv administered as single dose measured 24 hrs by UPLC-MS/MS analysis; format: ADME, organism-based; method in brief: as §3
[16] = Cmax in C57BL/6 mouse brain at 20 mg/kg, iv administered as single dose measured 24 hrs by UPLC-MS/MS analysis; format: ADME, organism-based; parameters: dose 20 mg/kg, route intravenous; method in brief: as §3
Mus musculus [17] = experiment: Acute toxicity in C57BL/6 mouse assessed as abnormal clinical signs at […], po administered as single dose measured after 24 hrs post-injection; format: organism-based; details: in vivo
[18] = AUClast in C57BL/6 mouse brain at 20 mg/kg, iv administered as single dose measured 24 hrs by UPLC-MS/MS analysis; format: ADME, organism-based; parameters: dose 20 mg/kg, time 0 - last, route intravenous; method in brief: as §3
[19] = Apparent half-life of the terminal disposition phase in C57BL/6 mouse plasma at 20 mg/kg, iv administered as single dose measured 24 hrs by UPLC-MS/MS analysis; format: ADME, organism-based; details: read-out: t1/2 lambda z (converted); method in brief: as §3

| SMILES | IC50 [1] [µM] | IC50 [2] [µM] | also measured |
| --- | --- | --- | --- |
| CN(CC(=O)O)[C@H](COCc1ccccc1)Cc1ccc(OCc2ccccc2)cc1 | > 50 | 8 | – |
| C[C@H](Cc1ccc(OCc2cccc(F)c2)cc1)N(C)CC(=O)O | > 50 | 0.869 | – |
| C[C@H](Cc1ccc(OCc2cc(F)cc(F)c2)cc1)N(C)CC(=O)O | > 50 | 0.911 | – |
| C[C@H](Cc1ccc(OCc2cccc(Cl)c2)cc1)N(C)CC(=O)O | > 50 | 0.264 | remaining at 1 h, 1 µM [3]: ≥ 90%; Activity (Mus musculus [4]): Non-Toxic; remaining at 4 h, 5 µM [5]: ≥ 75%; remaining at 4 h, 5 µM [6]: ≥ 75%; Tmax [7]: 5 min; Activity (Mus musculus [8]): Non-Toxic; remaining at 1 h, 1 µM [9]: 87.3%; Cmax [10]: 16600 ng/mL; AUC(0-t) at 24 h [11]: 112000 ng·h/mL; remaining at 1 h, 1 µM [12]: ≥ 90%; efflux ratio at 1 h, 10 µM (P-gp (MDR1)): 1.75; Kp at 24 h [13]: 0.02; efflux ratio at 1 h, 10 µM [14]: 1.23; Tmax [15]: 1 h; Cmax [16]: 648 ng/mL; Activity (Mus musculus [17]): Non-Toxic; AUC(0-t) at 24 h [18]: 2280 ng·h/mL; half-life [19]: 4.51 h |
| C[C@H](Cc1ccc(OCc2ccccc2)cc1)N(C)CC(=O)O | > 50 | 0.894 | – |
| C[C@H](Cc1ccc(OCc2ccc(Cl)cc2)cc1)N(C)CC(=O)O | 217 | 0.864 | – |
| C[C@H](Cc1ccc(OCc2ccc3ccccc3c2)cc1)N(C)CC(=O)O | – | 14.2 | – |
| C[C@H](Cc1ccc(OCc2cccc([N+](=O)[O-])c2)cc1)N(C)CC(=O)O | > 50 | 4.37 | – |
| O=C(O)COCCN1CCN(C(c2ccccc2)c2ccc(Cl)cc2)CC1 (stereo unspecified) [CETIRIZINE] | – | – | efflux ratio at 1 h, 10 µM (P-gp (MDR1)): 4.12; efflux ratio at 1 h, 10 µM [14]: 3 |
| C[C@H](Cc1ccc(OCc2ccccn2)cc1)N(C)CC(=O)O | > 50 | – | – |
| COC(=O)c1ccc(COc2ccc(C[C@@H](C)N(C)CC(=O)O)cc2)cc1 | > 50 | – | – |
| C[C@H](Cc1ccc(OCc2cccnc2)cc1)N(C)CC(=O)O | > 50 | > 50 | – |
| CN(CC(=O)O)[C@H](CO)Cc1ccc(OCc2ccccc2)cc1 | > 50 | 1.01 | – |
